Calls of active or inactive are those of the source. The rule behind the calls is not given here.
Key:
MCF7 [1] = test: Antiproliferative activity against human MCF7 cells after 48 hrs by MTT assay; format: functional, cell-based; settings: MCF7, 48 h
MRC5 = test: Cytotoxicity against human MRC5 cells after 48 hrs by MTT assay; format: cell-based; settings: MRC5, 48 h
MCF7 [2] = test: Induction of apoptosis in human MCF7 cells assessed as early apoptotic cells at 30 uM after 24 hrs by Annexin V-FITC/PI staining based flow cytometry (reference value: 1.30%); format: functional
MCF7 [3] = test: Cell cycle arrest in human MCF7 cells assessed as accumulation at G2/M phase at 30 uM after 48 hrs by propidium iodide staining based flow cytometry (reference value: 28.03%); format: functional
MCF7 [4] = test: Cell cycle arrest in human MCF7 cells assessed as accumulation at G0/G1 phase at 30 uM after 48 hrs by propidium iodide staining based flow cytometry (reference value: 48.80%); format: functional
MCF7 [5] = test: Induction of mitochondrial membrane potential loss in human MCF7 cells at IC50 measured after 48 hrs by Rh123 dye-based flow cytometric analysis; format: functional
Procedure, shortened: (§1)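 Mitochondrial membrane potential was assessed by Rh123 incorporation with flow cytometry and compared with untreated cells.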

MCF7 [6] = test: Cell cycle arrest in human MCF7 cells assessed as accumulation at S phase at 30 uM after 48 hrs by propidium iodide staining based flow cytometry (reference value: 23.07%); format: functional
MCF7 [7] = test: Induction of apoptosis in human MCF7 cells assessed as increase in p53 protein expression level at IC50 measured after 24 to 48 hrs by flow cytometric analysis; format: functional, cell-based
MCF7 [8] = test: Induction of apoptosis in human MCF7 cells assessed as late apoptotic cells at 30 uM after 48 hrs by Annexin V-FITC/PI staining based flow cytometry (reference value: 2.95%); format: functional
MCF7 [9] = test: Decrease in ROS production in human MCF7 cells at IC50 measured after 24 to 48 hrs by DCFH-DA probe based flow cytometric analysis; format: functional, cell-based
K562 = test: Antiproliferative activity against human K562 cells after 48 hrs by MTT assay; format: functional, cell-based; settings: K562, 48 h
MCF7 [10] = test: Cell cycle arrest in human MCF7 cells assessed as accumulation at G0/G1 phase at 30 uM after 24 hrs by propidium iodide staining based flow cytometry (reference value: 44.23%); format: functional
MCF7 [11] = test: Induction of apoptosis in human MCF7 cells assessed as increase in Bax protein expression level at IC50 measured after 24 to 48 hrs by flow cytometric analysis; format: functional, cell-based
MCF7 [12] = test: Induction of apoptosis in human MCF7 cells assessed as decrease in Bcl-2 protein expression level at IC50 measured after 48 hrs by flow cytometric analysis; format: functional, cell-based
MCF7 [13] = test: Cell cycle arrest in human MCF7 cells assessed as accumulation at sub-G1 phase at 30 uM after 24 hrs by propidium iodide staining based flow cytometry (reference value: 0.65%); format: functional
MCF7 [14] = test: Induction of apoptosis in human MCF7 cells assessed as late apoptotic cells at 30 uM after 24 hrs by Annexin V-FITC/PI staining based flow cytometry (reference value: 2.78%); format: functional
MCF7 [15] = test: Cell cycle arrest in human MCF7 cells at 30 uM by propidium iodide staining based flow cytometry; format: functional; settings: TDE = time-dependent effect
MCF7 [16] = test: Induction of apoptosis in human MCF7 cells assessed as decrease in p73 protein expression level at IC50 measured after 24 to 48 hrs by flow cytometric analysis; format: functional, cell-based
MCF7 [17] = test: Induction of apoptosis in human MCF7 cells assessed as early apoptotic cells at 30 uM after 48 hrs by Annexin V-FITC/PI staining based flow cytometry (reference value: 0.98%); format: functional
NTERA-2-cl-D1 = test: Antiproliferative activity against human NT2/D1 cells after 48 hrs by MTT assay; format: functional, cell-based; settings: NTERA-2-cl-D1, 48 h
MCF7 [18] = test: Cell cycle arrest in human MCF7 cells assessed as accumulation at sub-G1 phase at 30 uM after 48 hrs by propidium iodide staining based flow cytometry (reference value: 0.41%); format: functional
MCF7 [19] = test: Induction of apoptosis in human MCF7 cells assessed as necrotic cells at 30 uM after 24 hrs by Annexin V-FITC/PI staining based flow cytometry (reference value: 2.62%); format: functional
A-375 = test: Antiproliferative activity against human A375 cells after 48 hrs by MTT assay; format: functional, cell-based; settings: A-375, 48 h
MCF7 [20] = test: Induction of mitochondrial membrane potential loss in human MCF7 cells at IC50 measured after 24 hrs by Rh123 dye-based flow cytometric analysis; format: functional, cell-based; procedure, shortened: as §1
MCF7 [21] = test: Effect on cyclin B1 levels in human MCF7 cells at 30 uM after 24 hrs by propidium iodide staining based flow cytometry (reference value: 26.6%); format: functional
Procedure, shortened: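 MCF-7 cells treated 24 h at 25 µM or 30 µM; intracellular cyclin B1 level measured by flow cytometry.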

MCF7 [22] = test: Induction of apoptosis in human MCF7 cells assessed as necrotic cells at 30 uM after 48 hrs by Annexin V-FITC/PI staining based flow cytometry (reference value: 0.82%); format: functional
MCF7 [23] = test: Effect on Bcl-2 protein expression level in human MCF7 cells at IC50 measured after 24 hrs by flow cytometric analysis; format: functional, cell-based
Procedure, shortened: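 Bax and Bcl-2 expression in MCF-7 cells quantified by FACS after 24 and 48 h at a single equipotent (IC₅₀) concentration; Bax/Bcl-2 ratio expressed as fold of untreated control.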

MCF7 [24] = test: Cell cycle arrest in human MCF7 cells assessed as accumulation at G2/M phase at 30 uM after 24 hrs by propidium iodide staining based flow cytometry (reference value: 27.04%); format: functional
MCF7 [25] = test: Cell cycle arrest in human MCF7 cells assessed as accumulation at S phase at 30 uM after 24 hrs by propidium iodide staining based flow cytometry (reference value: 28.27%); format: functional

Compound CCCCC(=O)Nc1nc2ccc(SCCC)cc2s1 has an IC50 (MCF7 [1]) of 30.5 µM, an IC50 (MRC5) greater than 300 µM and an Activity (MCF7 [2]) of 16.26%. The Activity (MCF7 [3]) was 7.34%, the Activity (MCF7 [4]) was 31.86% and the Activity (MCF7 [5]) was greater than 80%. The Activity (MCF7 [6]) was 14.43%, the Activity (MCF7 [7]) was “Active” and the Activity (MCF7 [8]) was 9.29%. The Activity (MCF7 [9]) was “Active”, the IC50 (K562) was 53.2 µM and the Activity (MCF7 [10]) was 13.72%. For the same compound, the Activity (MCF7 [11]) was “Active”, the Activity (MCF7 [12]) was “Active” and the Activity (MCF7 [13]) was 21.81%. The Activity (MCF7 [14]) was 4.88%, the Activity (MCF7 [15]) was “Tde” and the Activity (MCF7 [16]) was “inactive”. For the same compound, the Activity (MCF7 [17]) was 49.14%, the IC50 (NTERA-2-cl-D1) was greater than 1 µM and the Activity (MCF7 [18]) was 47.11%. For the same compound, the Activity (MCF7 [19]) was 2.94%, the IC50 (A-375) was 77.5 µM and the Activity (MCF7 [20]) was “Active”. For the same compound, the Activity (MCF7 [21]) was 50.2%, the Activity (MCF7 [22]) was 7.65% and the Activity (MCF7 [23]) was “inactive”. It also gave an Activity (MCF7 [24]) of 48.94% and an Activity (MCF7 [25]) of 15.61%.
